Structures can show the parent of a compound that is named as a salt. Residues, ends and D or L forms follow the SMILES beside them. *: point of attachment. Cbz = O=C(OCc1ccccc1)*

We go through 6 compounds from paper PMC9177073 (Science Advances, 2022).

The conditions of data set [1]: cited from earlier work; for ability to penetrate the blood-brain barrier: positive controls of PAMPA.
Data set [2] has as its system proteasome activity. Description: Proteasome activity in mouse tissue lysates after intraperitoneal injection. The following applies: in vivo.
Data set [3] concerns the target proteasome (chymotrypsin-like) activity (Mus musculus, UniProt O55234). Description: Proteasome peptidase activity in mouse brain lysates with inhibitor. The following applies: brains of 3-month-old mice, replicate samples incubated with inhibitor. It is filed as biochemical. The procedure, abridged: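 Mouse brain tissue lysed mechanically in reaction buffer, with buffer volume scaled to tissue weight; the supernatant was assayed. ATP-stimulated activity used 50 mM tris-HCl pH 7.8 with 1 mM MgCl2, 0.5 mM ATP and 1 mM DTT. ATP-independent activity used 50 mM tris-HCl pH 8.0 with 1 mM MgCl2 and 1 mM DTT. Proteasome inhibitor (1 μM) was added 5 min before starting with 50 μM Suc-LLVY-AMC.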

For the compound `NCCc1ccc(O)c(O)c1` [Dopamine, Dopamine hydrobromide], the “ability to cross the blood-brain barrier” value in data set [1] (negative control of PAMPA) is reported as “unable to efficiently cross the blood-brain barrier”.

As to `CC(C)C[C@@H](C=O)NC(=O)[C@H](CC(C)C)NC(=O)[C@H](CC(C)C)NC(=O)OCc1ccccc1` [MG132, N-carbobenzyloxy-L-leucyl-L-leucyl-L-leucinal] (Cbz-Leu-Leu-Leu-aldehyde), the “effect of inhibitor on the TAT1-8,9TOD-induced increase of proteasome activity” value in data set [2] was “could be blocked”.

As to `CC(C)C[C@H](NC(=O)[C@H](Cc1ccccc1)NC(=O)c1cnccn1)B(O)O` [bortezomib], the “effect of inhibitor on increased proteasome activity of NSE-PSMB5 mouse brains” value in data set [3] was “blocked”.

With `CC(C)NCC(O)COc1cccc2ccccc12` (stereo not drawn) [propranolol, Propranolol hydrochloride], in data set [1], the “ability to penetrate the blood-brain barrier” value was “known for their ability to penetrate the blood-brain barrier”.

With “Tat^47–57: HIV-1 Tat-derived peptide, synthesized in-house, positive control of PAMPA”, the “ability to penetrate the blood-brain barrier” value in data set [1] was “known for their ability to penetrate the blood-brain barrier”.

In the case of dermorphin, in data set [1], the “ability to penetrate the blood-brain barrier” value is on record as “known for their ability to penetrate the blood-brain barrier”.
